Shown are actives, neighbours in structure and some others; about 1% of the full set was active somewhere.
procasp7 counter – counter-screen for procaspase-3 activators: activators of human procaspase-7; P55210; recombinant procaspase-7, Ac-DEVD-pNA absorbance 405 nm; D23A/D198A/D206A triple mutant, cannot self-cleave; scale: DMSO 0, 5 µM enzyme 100; activation, % at 8.5 µM; hit rate 0.093% among 330,000; AID 463210;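 active = percent activation above the screen-wide mean plus 3 SD, cut at about 25% in these data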
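signal = Epi-absorbance of released pNA at 405 nm, two timepoints | assay system = Uncleavable procaspase-7 mutant enzyme | reagent = Ac-DEVD-pNA substrate, 400 µM as added | times = 1 h enzyme–compound preincubation and 2 h substrate reaction, both 25 °C | benchmarks = low DMSO alone, high DMSO plus 5 µM PC-7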
Fam108B inh – blocks mouse Fam108B hydrolase in RBBP9 counter-screen; hit rate 0.33% among 300,000; recombinant Fam108B, FP-Rh probe fluorescence polarization; inhibition, % at 9.51 µM; AID 1947;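 active = inhibition above the screen mean inhibition plus 3 SD, computed separately per campaign, cut at about 18% in these data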;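 note: inhibitors lower polarization as less probe binds the enzyme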
LYPLA1 inh – LYPLA1 (human) inhibition in PME1 counter-screen | hit rate 0.16% among 320,000 | recombinant LYPLA1, FP-Rh probe fluorescence polarization | O75608 | AID 2174 | inhibition, % at 5.9 µM;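 active = inhibition above the mean of all tested compounds plus 3 SD, set per campaign, cut at about 14% in these data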;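 note: inhibitors block serine hydrolase probe labeling of LYPLA1 so polarization falls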
LYPLA2 counter – blocks human lysophospholipase 2, a PME1 counter-screen. hit rate 0.38% among 320,000. recombinant LYPLA2, FP-Rh probe fluorescence polarization. inhibition, % at 5.9 µM. AID 2177;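 active = inhibition above the screen-wide mean plus 3 SD, limit set per campaign, cut at about 26% in these data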
proCasp3 act – activators of human procaspase-3; hit rate 0.11% among 330,000; AID 463141; activation, % at 8.5 µM; recombinant procaspase-3 D3A, Ac-DEVD-pNA absorbance 405 nm; P42574;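 active = activation above the mean of all tested compounds plus 3 SD, cut at about 21% in these data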
Target sequence (P42574 whole entry D9A/D28A/D175A): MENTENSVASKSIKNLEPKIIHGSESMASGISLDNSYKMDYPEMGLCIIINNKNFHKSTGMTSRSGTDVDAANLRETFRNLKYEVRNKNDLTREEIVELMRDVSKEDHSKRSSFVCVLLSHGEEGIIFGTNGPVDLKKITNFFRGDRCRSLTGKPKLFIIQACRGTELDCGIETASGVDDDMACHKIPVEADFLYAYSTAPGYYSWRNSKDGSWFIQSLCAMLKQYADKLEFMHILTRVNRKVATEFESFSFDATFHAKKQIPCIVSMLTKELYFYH
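Assay system – Procaspase-3 D3A mutant, all three cleavage aspartates alanine · Controls – DMSO-only low control, 5 µM PC-3 D3A high control · Schedule – 1 h compound preincubation, 2 h substrate hydrolysis at 25 °C · Signal – 405 nm absorbance of p-nitroaniline, reads at 0 and 120 min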
PME-1 inh – blocks human protein phosphatase methylesterase 1 | Q9Y570 | recombinant PME-1, FP-Rh probe fluorescence polarization | inhibition, % at 5.9 µM | hit rate 0.53% among 320,000 | AID 2130;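 active = inhibition above the campaign mean of all compounds plus 3 SD, cut at about 26% in these data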;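 note: competitive labeling of PME-1 active site by serine hydrolase directed probe; inhibitors block probe labeling so polarization falls and inhibition rises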
Target sequence (Q9Y570 whole entry, looked up): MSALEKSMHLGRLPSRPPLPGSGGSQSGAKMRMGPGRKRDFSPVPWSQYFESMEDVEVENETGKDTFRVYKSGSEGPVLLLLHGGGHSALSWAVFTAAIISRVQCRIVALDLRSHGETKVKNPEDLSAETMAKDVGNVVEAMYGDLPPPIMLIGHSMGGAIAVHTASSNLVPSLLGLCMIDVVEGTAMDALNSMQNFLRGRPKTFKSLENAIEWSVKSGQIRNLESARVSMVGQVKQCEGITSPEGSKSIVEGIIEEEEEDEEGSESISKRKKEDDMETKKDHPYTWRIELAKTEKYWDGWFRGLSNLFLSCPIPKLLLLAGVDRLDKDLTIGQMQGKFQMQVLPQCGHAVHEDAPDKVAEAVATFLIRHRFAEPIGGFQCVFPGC
Hits are given with their value; . = inactive; / = not tested or not shown.

SMILES	procasp7 counter	Fam108B inh	LYPLA1 inh	LYPLA2 counter	proCasp3 act	PME-1 inh
CN(C)C(=O)c1ccc(-c2nnc(NCc3ccccc3)c3ccccc23)cc1	.	.	.	.	.	37
CCc1nnc(NC(=O)c2sc3nc4cc(C)ccc4cc3c2N)s1	.	.	.	.	.	32.0
O=C(CSc1nc2ccc(NC(=O)c3ccccc3C(=O)O)cc2s1)Nc1ccc(F)c([N+](=O)[O-])c1	.	.	.	.	.	.
O=[N+]([O-])c1ccccc1NC(=S)N/N=C/c1ccc(O)c(O)c1	.	.	.	.	.	27.5
O=C(Cn1cc(C(F)(F)F)ccc1=O)NCCc1ccc(Cl)cc1Cl	.	.	.	.	.	.
NC(=O)c1sc2nc(-c3ccccc3)c3c(c2c1N)CCCC3	.	.	.	.	.	32.8
N#Cc1c(N)nc2c3c(sc(=N)c2c1N)NC(=O)CC3c1c(F)cccc1Cl (stereo not given)	.	.	.	.	.	63
COC(=O)c1ccc(Cn2nnc3c(=O)[nH]c(C4CCN(S(=O)(=O)c5ccc(F)cc5)CC4)nc32)cc1	.	.	.	.	.	36
Oc1[nH]c2ccccc2c1N=Nc1ncnc2c1oc1ccccc12	.	.	.	.	.	29.6
O=C(COC(=O)c1cc(-c2cccc3ccccc23)nc2ccccc12)NC1CCS(=O)(=O)C1 (stereo not given)	.	.	.	.	.	43
Cc1cc(-c2nnc(SCC(=O)Nc3nc(-c4ccc(Cl)cc4)cs3)o2)no1	.	.	.	.	.	27.9
O=C(CNc1cccc2ccccc12)N/N=C/C=C/c1ccco1	.	.	.	.	.	74
Cc1cccc(Nc2nnc(SCC(=O)c3ccc(O)cc3O)s2)c1	.	.	.	.	.	.
Cc1ccc(Nc2nnc(SCC(=O)c3ccc(O)cc3O)s2)cc1	.	.	.	.	.	37
CCN(CCO)c1nc(SC)nc2c1sc1nc(-c3ccco3)c3c(c12)CCC3	.	.	.	.	.	.
C/C(=N\Nc1nc2ccccc2s1)c1ccc(Br)s1	.	.	.	.	.	51
COCCN=c1scc(-c2cc(OC)c(OC)c(OC)c2)n1/N=C/c1c(C)[nH]c2ccccc12	.	.	.	.	.	27
CCCCC(=O)Nc1cnc(NC(=O)c2cccs2)cc1C	.	.	.	.	.	.
O=C(NNc1c2ccccc2nc2ccccc12)c1ccccc1O	.	.	.	.	.	54.0
O=C(c1sc2ccccc2c1Cl)N1CCN(c2ncccn2)CC1	.	.	.	.	.	28
Cc1nc([N+](=O)[O-])cn1CC(=O)c1ccccc1	.	.	.	.	.	.
CC1CCC(NC(=O)C(C)N2C(=O)C3CCCCC3C2=O)CC1 (stereo not given)	.	/	.	.	.	.
COc1cc(/C=N/NC(=O)/C(=C\c2ccc3c(c2)OCO3)NC(=O)c2ccccc2)ccc1O	.	.	.	.	.	.
CCN(CC)c1ccc(/C=C(\C#N)C(=O)NCc2ccco2)cc1	.	.	.	.	.	.
CSCC[C@H](NC(=O)c1ccc(OCC2CCCO2)cc1)c1nc2ccccc2[nH]1 (stereo not given in full)	.	/	/	/	.	/
SMILES	procasp7 counter	Fam108B inh	LYPLA1 inh	LYPLA2 counter	proCasp3 act	PME-1 inh
CCOc1ccc(NC(=O)C(C)NC(=O)c2ccccc2Cl)cc1S(=O)(=O)N1CCCC1 (stereo not given)	.	/	.	.	.	.
COc1ccc2c(c1)c(C(C)=O)c(C)n2-c1ccccc1OC	.	.	.	.	.	.
O=C1OCCN1C(=O)[C@H]1[C@H](c2ccc(F)cc2)C(c2cccc(Cl)c2)=NN1c1ccccc1	.	/	/	/	.	/
CCCn1c(N)c(C(=O)CN(C)CC(=O)Nc2ccccc2CC)c(=O)[nH]c1=O	.	/	.	.	.	33
Cc1ccc(Nc2cc(C)c3c(O)cccc3n2)cc1C	.	.	.	.	.	30.7
CCCOc1ccc([C@@H]2C3CN(C(=O)OCC)CC=C3C(C#N)=C(N)C2(C#N)C#N)cc1OC (stereo not given in full)	.	.	.	.	.	48
O=C(COC(=O)c1cc(-c2ccccc2)nc2ccccc12)NC1CC1	.	/	/	/	.	/
CCOc1ccc(S(=O)(=O)n2nc(C)cc2C)cc1	.	.	.	.	.	.
CCOc1cc(C2NN=C(c3ccc(C)cc3)S2)ccc1O (stereo not given)	.	25	.	.	.	.
O=C(CCNS(=O)(=O)c1cccc2nonc12)N1CCN(c2cccc(Cl)c2)CC1	.	.	.	48	.	.
Cn1c(=O)c2c(nc(CN3CCN(C(c4ccccc4)c4ccccc4)CC3)n2CCCO)n(C)c1=O	.	.	.	.	.	29.9
O=c1[nH]c(CN2CCN(C/C=C/c3ccccc3)CC2)nc2ccccc12	.	.	.	.	.	.
COC(=O)c1ccc(COc2ccccc2/C=C(\C#N)C(=O)Nc2c(C)cc(C)cc2C)cc1	.	.	.	.	.	.
O=C(OC[C@H]1O[C@@H](OC(=O)c2cc(O)c(O)c(OC(=O)c3cc(O)c(O)c(O)c3)c2)[C@H](OC(=O)c2cc(O)c(O)c(OC(=O)c3cc(O)c(O)c(O)c3)c2)[C@@H](OC(=O)c2cc(O)c(O)c(OC(=O)c3cc(O)c(O)c(O)c3)c2)[C@@H]1OC(=O)c1cc(O)c(O)c(OC(=O)c2cc(O)c(O)c(O)c2)c1)c1cc(O)c(O)c(OC(=O)c2cc(O)c(O)c(O)c2)c1	.	64.9	.	.	.	26.2
O=C(NC1CCCC1)C1CCC(CNS(=O)(=O)c2cccs2)CC1 (stereo not given)	.	.	.	.	.	.
CC(=O)c1c(C(C)=O)c(C)n(C(c2ccccc2)c2ccccc2)c1C	.	.	.	.	.	.
C[C@H](CO)N1C[C@H](C)[C@@H](CN(C)C(=O)Nc2ccc3c(c2)OCO3)Oc2ccc(NC(=O)NC3CCCCC3)cc2C1=O	.	/	/	/	.	/
Cc1cccn2c(=O)nc(SCC(=O)N3CCC(Cc4ccccc4)CC3)nc12	.	.	.	.	.	.
O=C(O)/C=C/c1cn(-c2ccccc2)nc1-c1ccc(-c2ccc([N+](=O)[O-])cc2)o1	.	.	.	.	.	27
CC1=CN2C(=N)/C(=C/c3ccco3)C(=O)N=C2S1	.	.	.	.	.	.
O=C(c1ccoc1)N1CCCC(N2CCN(c3cccc(C(F)(F)F)c3)CC2)C1 (stereo not given)	.	.	.	.	.	.
CCOC(=O)c1sc(NC(=O)C2CC(=O)N(c3ccc4c(c3)OCCO4)C2)nc1C (stereo not given)	.	/	.	.	.	.
COc1ccccc1Nc1nc(-c2sc(NC(=O)c3ccc([N+](=O)[O-])cc3)nc2C)cs1	.	25	.	.	.	.
Cc1ccc(NCC(O)C(O)C(O)CO)c(N=Nc2ccccc2)c1C (stereo not given)	.	.	.	.	.	52.4
O=C(N/N=C/c1ccncc1)c1cc2c(ccc3ccccc32)o1	.	.	.	.	.	.
NS(=O)(=O)c1ccc(CCNS(=O)(=O)c2cccc3nsnc23)cc1	.	.	.	.	.	.
